Reference: paper PMC9136973 (ACS Central Science, 2022)
In brackets after ≈: the same amount, converted by molar mass. Blank lines part the entries; values can stand above or below the compound they belong to.

What was measured:
[1] = tested on: Hsp70, Hsp40, and Hsp27; experiment: Immunoblot of heat shock response proteins in K562 cells; type: cell-based, human; conditions: 48 h, cytotoxic concentration
[2] = tested on: MOLT-4 cells; experiment: Xenotransplantation in zebrafish embryos; type: in vivo; conditions: 500 nM, 48 h
Summary of the method: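 Wild-type TE zebrafish embryos at 32 hpf each received ~1 nL (~200) CFDA SE-labeled MOLT-4 cells into the perivitelline space, then 1 h at 28 °C. Well-engrafted embryos were treated with test compound (500 nM) or DMSO for 48 h at 35 °C, with development monitored. Embryos were dissociated through a 40 μm strainer and labeled cells quantified by flow cytometry. Fold change was taken against the DMSO-group mean.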

[3] = Aqueous thermodynamic solubility; type: physicochemical; conditions: phosphate-buffered saline, pH 7.4
[4] = molecular target: recombinant Hsp90α CTD protein (Homo sapiens, UniProt P07900); experiment: Cell-free thermal shift assay; type: binding; conditions: 100 µM
recombinant Hsp90α CTD protein, sequence (P07900 563-732): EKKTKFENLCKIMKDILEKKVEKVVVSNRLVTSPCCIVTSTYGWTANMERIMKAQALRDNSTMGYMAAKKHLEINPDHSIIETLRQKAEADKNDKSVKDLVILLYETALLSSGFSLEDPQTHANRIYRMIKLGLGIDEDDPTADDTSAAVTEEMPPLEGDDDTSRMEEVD
Summary of the method: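 Recombinant human Hsp90α CTD (residues 563–732, 5 μM) was mixed with test compound in 1× PBS, pH 7.5, and incubated for 2 h. SYPRO orange (6×) was added and samples were heated with increasing temperature up to 95 °C. Tm was compared with the DMSO vehicle control.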

SMILES: CCNC(=O)c1noc(-c2cc(C(C)C)c(O)cc2O)c1-c1ccc(CN2CCOCC2)cc1 [AUY922]
induction of heat shock response (expression of Hsp70, Hsp40, Hsp27) [1]: led to HSR induction | toxicity on the development of xenotransplanted embryos [2]: No toxicity | number of transplanted MOLT4 cells vs DMSO-treated group ([2]; flow cytometry): significantly reduced

solubility thermodynamic [3]: 95 µM (≈ 27.9 µg/mL)
SMILES: Cc1nccn1CC1CCc2c(c3ccccc3n2C)C1=O (centres unmarked) [Ondansetron]

effect on thermal stability of Hsp90α CTD protein [4]: stabilized
SMILES: CO[C@H]1[C@H](OC(=O)c2ccc(C)[nH]2)[C@H](O)[C@@H](Oc2ccc3c(O)c(NC(=O)c4c[nH]c(C(=O)Nc5c(O)c6ccc(O[C@H]7OC(C)(C)[C@@H](OC)[C@H](OC(=O)c8ccc(C)[nH]8)[C@@H]7O)c(C)c6oc5=O)c4C)c(=O)oc3c2C)OC1(C)C [coumermycin A1]
